Results on 1 molecule are retold here after article PMC5532717 (ACS Central Science, 2017).

Holding throughout (assay type): biochemical
One experiment deals with T1, GBA2 (Homo sapiens, UniProt Q9HCG7).
T1 sequence (Q9HCG7 1-927): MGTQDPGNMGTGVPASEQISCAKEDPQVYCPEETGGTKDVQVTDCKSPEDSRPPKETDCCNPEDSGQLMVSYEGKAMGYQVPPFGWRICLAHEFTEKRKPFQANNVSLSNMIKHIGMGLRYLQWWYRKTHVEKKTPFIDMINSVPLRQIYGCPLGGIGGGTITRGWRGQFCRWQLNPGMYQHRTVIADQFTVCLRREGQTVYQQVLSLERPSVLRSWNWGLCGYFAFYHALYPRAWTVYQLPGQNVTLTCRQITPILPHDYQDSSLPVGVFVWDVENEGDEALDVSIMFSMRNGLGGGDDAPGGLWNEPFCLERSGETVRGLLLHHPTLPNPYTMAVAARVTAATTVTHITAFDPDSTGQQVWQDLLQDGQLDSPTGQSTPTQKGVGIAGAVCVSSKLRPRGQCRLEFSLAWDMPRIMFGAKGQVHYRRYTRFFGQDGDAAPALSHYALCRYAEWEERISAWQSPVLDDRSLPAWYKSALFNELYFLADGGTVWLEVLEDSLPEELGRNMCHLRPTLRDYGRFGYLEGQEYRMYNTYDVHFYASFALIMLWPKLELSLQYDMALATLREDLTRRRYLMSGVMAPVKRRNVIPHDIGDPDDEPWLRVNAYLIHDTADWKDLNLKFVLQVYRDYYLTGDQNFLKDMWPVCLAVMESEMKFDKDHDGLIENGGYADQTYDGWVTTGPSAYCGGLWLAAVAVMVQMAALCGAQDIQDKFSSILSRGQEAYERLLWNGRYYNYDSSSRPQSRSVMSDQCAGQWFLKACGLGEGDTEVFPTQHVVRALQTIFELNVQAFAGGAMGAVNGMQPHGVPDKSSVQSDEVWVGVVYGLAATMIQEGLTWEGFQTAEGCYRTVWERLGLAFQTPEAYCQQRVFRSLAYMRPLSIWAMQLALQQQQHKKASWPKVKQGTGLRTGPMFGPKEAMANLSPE
As to the kind of experiment: In vitro apparent IC50, GBA2 overexpressing HEK293T lysate, 4-MU-β-Glc. An outline of the steps: (§1)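 The enzyme source was GBA2-overexpressing HEK293T lysate or recombinant human GAA. It was preincubated 30 min at 37 °C with a range of test compound concentrations, then transferred into 4-MU glucoside substrate mixture to measure residual activity. Quenched with 1 M NaOH–glycine pH 10.3; 4-MU fluorescence at λex 366/λem 445 nm. Apparent IC50 is the mean of three technical replicates.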

Experiment [1] has as its target T2, human α-glucosidase GAA (Homo sapiens, UniProt P10253). As to the kind of experiment: Inhibition kinetics, recombinant GAA, 2,4-DNP-α-Glc.
Experiment [2] deals with T3, human β-glucosidase GBA1 (Homo sapiens, UniProt P04062, R534H).
T3 sequence (P04062 40-536 R534H): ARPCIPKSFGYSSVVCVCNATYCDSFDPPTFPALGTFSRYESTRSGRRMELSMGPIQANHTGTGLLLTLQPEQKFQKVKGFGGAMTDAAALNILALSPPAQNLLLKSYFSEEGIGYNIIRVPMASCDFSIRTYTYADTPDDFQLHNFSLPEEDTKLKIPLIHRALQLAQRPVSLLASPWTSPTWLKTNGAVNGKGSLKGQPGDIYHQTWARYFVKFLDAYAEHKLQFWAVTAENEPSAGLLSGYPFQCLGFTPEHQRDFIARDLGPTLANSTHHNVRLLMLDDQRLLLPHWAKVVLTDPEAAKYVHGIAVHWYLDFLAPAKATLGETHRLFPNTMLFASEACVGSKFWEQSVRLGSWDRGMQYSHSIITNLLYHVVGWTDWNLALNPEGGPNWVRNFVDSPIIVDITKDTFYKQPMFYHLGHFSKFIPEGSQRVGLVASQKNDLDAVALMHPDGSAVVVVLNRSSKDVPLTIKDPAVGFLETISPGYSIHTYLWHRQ
The experiment is described as follows: In vitro apparent IC50, recombinant GBA1. The essentials:
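Recombinant human GBA1 (Cerezyme) preincubated with a range of test compound concentrations for 30 min at 37 °C, then added to 4-MU-Glc substrate mixture to measure residual activity. Reaction quenched with 1 M NaOH–glycine (pH 10.3); 4-MU fluorescence read at λEX 366 / λEM 445 nm. Apparent IC50 is the mean of three technical replicates.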

Experiment [3] concerns the target T2, human α-glucosidase GAA. The experiment is described as follows: In vitro apparent IC50, recombinant GAA. The essentials: as §1
Experiment [4] deals with T3, human β-glucosidase GBA1. The experiment is described as follows: Inhibition kinetics, recombinant GBA1, 2,4-DNP-β-Glc. The settings on record: irreversible inhibition, 37 °C, pH 5.2. An outline of the steps:
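Recombinant human GBA1 preincubated with test compound for 0.5–8 min (fast inhibitors) or 0.5–360 min (slow), then added to 2,4-DNP-Glc. Residual rate taken from 400 nm absorbance versus a no-inhibitor control. kobs is the slope of −ln V/V0 versus time; kinact and KI come from a hyperbolic fit of kobs versus [I]. For fast inhibition (>50% after 30 s), kinact/KI is the linear slope at [I] ≪ KI.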

For the molecule `OC[C@@H]1[C@@H](O)[C@H](O)[C@@H](O)[C@@H]2O[C@H]12` [Compound 1, cyclophellitol, reference compound], the half-maximal inhibitory concentration (IC50) (as a rule, the concentration that gives 50% inhibition) at GBA2 was 0.139 ± 0.06 µM; on human β-glucosidase GBA1 [2], 0.165 ± 0.004 µM; at human α-glucosidase GAA [3], more than 100 µM. On human α-glucosidase GAA [1], the Ki (in general, a dissociation constant, usually derived from enzyme kinetics or from competition with a known ligand) was more than 500 µM. Moreover, the “β-glucosidase GBA1 kinact” value on human β-glucosidase GBA1 [4] is recorded as 0.72 min^–1.
